Test results reported in ChEMBL document CHEMBL1123648, “Synthesis, chemical reactivity, and antileukemic activity of 5-substituted 6,7-bis(hydroxymethyl)pyrrolo[1,2-c]thiazole biscarbamates and the corresponding sulfoxides and sulfones” (1987).

Experiments:
P388 [1] = assay: Log cell population relative to cell population at the beginning of treatment compared to control group A at a dose of 12.5 mg/kg; assay type: functional, Mus musculus
[2] = Antileukemic activity against Murine P388 lymphocytic leukemia and toxicity day survivors expressed as number of animals that survived to day five/ number of test animals under control group B at a dose of 6.25 mg/kg; 6 survived out of 6; assay type: functional, Mus musculus
[3] = Percent increase in life span of test animals compared to untreated tumor-bearing control group B animals at a dose of 12.5 mg/kg; assay type: functional; details: Mus musculus
[4] = Percent increase in life span of test animals compared to untreated tumor-bearing control group C animals at a dose of 6.25 mg/kg; assay type: functional; details: Mus musculus
[5] = Toxicity day survivors expressed as number of animals that survived to day five/ number of test animals under control group C at a dose of 100 mg/kg; 6 survived out of 6; assay type: functional, Mus musculus
[6] = Antileukemic activity against Murine P388 lymphocytic leukemia, body weight difference of the test animals compared to control group A animals at a dose of 12.5 mg/kg; assay type: functional, Mus musculus
Method in brief: (§1)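 CD2F1 mice implanted intraperitoneally with ascitic fluid carrying ca. 1×10^6 P388 cells, under the NCI protocol. Dosing was intraperitoneal, starting 24 h after inoculation, then every 24 h for five doses in total. The body weight difference of treated mice is taken against untreated controls. Toxicity day survivors are the mice alive at day five out of those tested.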

[7] = Antileukemic activity against Murine P388 lymphocytic leukemia, body weight difference of the test animals compared to control group C animals at a dose of 100 mg/kg; assay type: functional, Mus musculus; parameters: unit not given here; method in brief: as §1
[8] = Percent increase in life span of test animals compared to untreated tumor-bearing control group A animals at a dose of 25 mg/kg; assay type: functional; details: Mus musculus
[9] = Antileukemic activity against Murine P388 lymphocytic leukemia, body weight difference of the test animals compared to control group B animals at a dose of 100 mg/kg; assay type: functional, Mus musculus; parameters: unit not given here; method in brief: as §1
[10] = Antileukemic activity against Murine P388 lymphocytic leukemia, body weight difference of the test animals compared to control group C animals at a dose of 25 mg/kg; assay type: functional, Mus musculus; method in brief: as §1
[11] = Log cell population relative to cell population at the beginning of treatment compared to control group A at a dose of 100 mg/kg; assay type: functional, Mus musculus
[12] = Toxicity day survivors expressed as number of animals that survived to day five/ number of test animals under control group C at a dose of 25 mg/kg; 6 survived out of 6; assay type: functional, Mus musculus
[13] = Percent increase in life span of test animals compared to untreated tumor-bearing control group C animals at a dose of 25 mg/kg; assay type: functional; details: Mus musculus
[14] = Antileukemic activity against Murine P388 lymphocytic leukemia, body weight difference of the test animals compared to control group B animals at a dose of 6.25 mg/kg; assay type: functional, Mus musculus; method in brief: as §1
[15] = Antileukemic activity against Murine P388 lymphocytic leukemia, body weight difference of the test animals compared to control group A animals at a dose of 100 mg/kg; assay type: functional, Mus musculus; parameters: unit not given here; method in brief: as §1
[16] = Antileukemic activity against Murine P388 lymphocytic leukemia, body weight difference of the test animals compared to control group C animals at a dose of 50 mg/kg; assay type: functional, Mus musculus; parameters: unit not given here; method in brief: as §1
P388 [17] = assay: Log cell population relative to cell population at the beginning of treatment compared to control group B at a dose of 50 mg/kg; assay type: functional, Mus musculus
P388 [18] = assay: Log cell population relative to cell population at the beginning of treatment compared to control group A at a dose of 50 mg/kg; assay type: functional, Mus musculus
[19] = Antileukemic activity against Murine P388 lymphocytic leukemia, body weight difference of the test animals compared to control group C animals at a dose of 6.25 mg/kg; assay type: functional, Mus musculus; method in brief: as §1
[20] = Percent increase in life span of test animals compared to untreated tumor-bearing control group A animals at a dose of 6.25 mg/kg; assay type: functional; details: Mus musculus
[21] = Antileukemic activity against Murine P388 lymphocytic leukemia, body weight difference of the test animals compared to control group B animals at a dose of 25 mg/kg; assay type: functional, Mus musculus; parameters: unit not given here; method in brief: as §1
[22] = Percent increase in life span of test animals compared to untreated tumor-bearing control group A animals at a dose of 50 mg/kg; assay type: functional; details: Mus musculus
P388 [23] = assay: Log cell population relative to cell population at the beginning of treatment compared to control group B at a dose of 25 mg/kg; assay type: functional, Mus musculus
[24] = Toxicity day survivors expressed as number of animals that survived to day five/ number of test animals under control group B at a dose of 100 mg/kg; 6 survived out of 6; assay type: functional, Mus musculus
[25] = Toxicity day survivors expressed as number of animals that survived to day five/ number of test animals under control group B at a dose of 12.5 mg/kg; 6 survived out of 6; assay type: functional, Mus musculus
P388 [26] = assay: Percent increase in life span of test animals compared to untreated tumor-bearing control group B animals at a dose of 50 mg/kg; assay type: functional; details: Mus musculus
[27] = Toxicity day survivors expressed as number of animals that survived to day five/ number of test animals under control group A at a dose of 12.5 mg/kg; 6 survived out of 6; assay type: functional, Mus musculus
[28] = Percent increase in life span of test animals compared to untreated tumor-bearing control group B animals at a dose of 25 mg/kg; assay type: functional; details: Mus musculus
[29] = Percent increase in life span of test animals compared to untreated tumor-bearing control group C animals at a dose of 50 mg/kg; assay type: functional; details: Mus musculus
[30] = Toxicity day survivors expressed as number of animals that survived to day five/ number of test animals under control group A at a dose of 6.25 mg/kg; 6 survived out of 6; assay type: functional, Mus musculus
P388 [31] = assay: Log cell population relative to cell population at the beginning of treatment compared to control group B at a dose of 12.5 mg/kg; assay type: functional, Mus musculus
[32] = Percent increase in life span of test animals compared to untreated tumor-bearing control group B animals at a dose of 100 mg/kg; assay type: functional; details: Mus musculus
[33] = Percent increase in life span of test animals compared to untreated tumor-bearing control group C animals at a dose of 100 mg/kg; assay type: functional; details: Mus musculus
[34] = Toxicity day survivors expressed as number of animals that survived to day five/ number of test animals under control group A at a dose of 50 mg/kg; 6 survived out of 6; assay type: functional, Mus musculus
[35] = Percent increase in life span of test animals compared to untreated tumor-bearing control group C animals at a dose of 12.5 mg/kg; assay type: functional; details: Mus musculus
P388 [36] = assay: Log cell population relative to cell population at the beginning of treatment compared to control group C at a dose of 12.5 mg/kg; assay type: functional, Mus musculus
P388 [37] = assay: Log cell population relative to cell population at the beginning of treatment compared to control group C at a dose of 25 mg/kg; assay type: functional, Mus musculus
[38] = Antileukemic activity against Murine P388 lymphocytic leukemia and toxicity day survivors expressed as number of animals that survived to day five/ number of test animals under control group B at a dose of 25 mg/kg; 6 survived out of 6; assay type: functional, Mus musculus
[39] = Antileukemic activity against Murine P388 lymphocytic leukemia and toxicity day survivors expressed as number of animals that survived to day five/ number of test animals under control group C at a dose of 50 mg/kg; 6 survived out of 6; assay type: functional, Mus musculus
[40] = Percent increase in life span of test animals compared to untreated tumor-bearing control group A animals at a dose of 100 mg/kg; assay type: functional; details: Mus musculus

Compound `CC(C)NC(=O)OCc1c(COC(=O)NC(C)C)c(-c2ccc(Cl)c(Cl)c2)n2c1CCC2` has a KE (P388 [1]) of 1.4, a TDS [2] of 6 and an ILS at 12.5 mg/kg [3] of 45%. It also gave an ILS at 6.25 mg/kg [4] of 26%, a TDS [5] of 6 and a BWD [6] of -0.6. For the same compound, the BWD [7] was -2.6, the ILS at 25 mg/kg [8] was 75% and the BWD [9] was -4.6. For the same compound, the BWD [10] was -1.4, the KE [11] was 0.8 and the TDS [12] was 6. For the same compound, the ILS at 25 mg/kg [13] was 55%, the BWD [14] was -0.5 and the BWD [15] was -4.2. It also gave a BWD [16] of -1.8, a KE (P388 [17]) of 5.71 and a KE (P388 [18]) of 4.35. The BWD [19] was -1.1, the ILS at 6.25 mg/kg [20] was 51% and the BWD [21] was -2.2. It also gave an ILS at 50 mg/kg [22] of 97%, a KE (P388 [23]) of 3.01 and a TDS [24] of 6. For the same compound, the TDS [25] was 6, the ILS at 50 mg/kg (P388 [26]) was 95% and the TDS [27] was 6. The ILS at 25 mg/kg [28] was 66%, the ILS at 50 mg/kg [29] was 96% and the TDS [30] was 6. The KE (P388 [31]) was 1.08, the ILS at 100 mg/kg [32] was -14% and the ILS at 100 mg/kg [33] was 123%. It also gave a TDS [34] of 6, an ILS at 12.5 mg/kg [35] of 32% and a KE (P388 [36]) of -0.07. It also gave a KE (P388 [37]) of 1.85, a TDS [38] of 6 and a TDS [39] of 6. It also gave an ILS at 100 mg/kg [40] of 48%.
